The results in this text go back to ChEMBL document CHEMBL1138153, “N-substituted 4beta-methyl-5-(3-hydroxyphenyl)-7alpha-amidomorphans are potent, selective kappa opioid receptor antagonists” (J Med Chem, 2006).

Assay [1] has as its target Delta-type opioid receptor (Homo sapiens) (UniProt P41143). Description: Inhibition of DPDPE stimulated [35S]GTP-gamma-S binding to cloned human delta opioid receptor expressed in CHO cells. It counts as functional, cell-based. Put shortly: (§1)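 Antagonism measured as a rightward shift of the agonist concentration–response curve for [35S]GTPγS binding in CHO cells expressing the cloned human receptor. Curves were run with and without one fixed concentration of test compound. Ke = [L]/(DR − 1), where [L] is the test compound concentration and DR is the ratio of agonist EC50 with versus without test compound.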

Assay [2] addresses Opioid receptors; mu & kappa (Homo sapiens) (UniProt P41145+P35372). Description: Selectivity for human kappa opioid receptor over human mu opioid receptor. The format is protein assay.
For assay [3], the target named is Mu-type opioid receptor (Homo sapiens) (UniProt P35372). Description: Inhibition of DAMGO stimulated [35S]GTP-gamma-S binding to cloned human mu opioid receptor expressed in CHO cells. It counts as functional, cell-based. Put shortly:
as §1

Assay [4] concerns the target Kappa-type opioid receptor (Homo sapiens) (UniProt P41145). Description: Inhibition of U69,593 stimulated [35S]GTP-gamma-S binding to cloned human kappa opioid receptor expressed in CHO cells. The format is functional, cell-based. Put shortly:
as §1
(GTPγS is a poorly hydrolysed GTP analogue; its binding reports G protein activation.)

Assay [5] addresses Opioid receptors; delta & kappa (Homo sapiens) (UniProt P41145+P41143). Description: Selectivity for human kappa opioid receptor over human delta opioid receptor. It counts as protein assay.

Sequence of Kappa-type opioid receptor (Homo sapiens) (P41145 whole entry): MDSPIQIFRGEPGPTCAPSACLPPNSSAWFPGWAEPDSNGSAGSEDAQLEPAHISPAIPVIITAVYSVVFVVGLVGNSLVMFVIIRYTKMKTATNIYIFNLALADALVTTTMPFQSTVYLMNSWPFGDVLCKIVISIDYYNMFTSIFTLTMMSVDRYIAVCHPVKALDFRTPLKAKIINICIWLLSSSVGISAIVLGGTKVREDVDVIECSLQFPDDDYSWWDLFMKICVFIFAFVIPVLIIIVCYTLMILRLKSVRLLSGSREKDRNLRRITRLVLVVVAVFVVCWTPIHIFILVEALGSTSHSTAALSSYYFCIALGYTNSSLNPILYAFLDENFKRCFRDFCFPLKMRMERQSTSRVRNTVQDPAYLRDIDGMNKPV
Sequence of Opioid receptors; mu & kappa (Homo sapiens) (P35372 whole entry, looked up): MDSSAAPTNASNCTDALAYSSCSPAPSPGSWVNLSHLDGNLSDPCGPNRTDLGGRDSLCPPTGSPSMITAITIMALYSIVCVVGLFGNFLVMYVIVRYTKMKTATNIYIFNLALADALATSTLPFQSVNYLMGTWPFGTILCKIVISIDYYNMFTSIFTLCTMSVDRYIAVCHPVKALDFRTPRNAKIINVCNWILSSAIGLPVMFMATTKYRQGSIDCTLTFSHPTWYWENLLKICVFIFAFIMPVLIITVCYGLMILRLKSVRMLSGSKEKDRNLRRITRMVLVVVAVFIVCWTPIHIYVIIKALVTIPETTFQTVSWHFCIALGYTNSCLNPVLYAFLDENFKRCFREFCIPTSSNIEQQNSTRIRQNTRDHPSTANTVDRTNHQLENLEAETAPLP
Sequence of Opioid receptors; mu & kappa (Homo sapiens) (P41145 whole entry, looked up): as the sequence (P41145 whole entry) above
Sequence of Mu-type opioid receptor (Homo sapiens) (P35372 whole entry): as the sequence (P35372 whole entry, looked up) above
Sequence of Opioid receptors; delta & kappa (Homo sapiens) (P41143 whole entry, looked up): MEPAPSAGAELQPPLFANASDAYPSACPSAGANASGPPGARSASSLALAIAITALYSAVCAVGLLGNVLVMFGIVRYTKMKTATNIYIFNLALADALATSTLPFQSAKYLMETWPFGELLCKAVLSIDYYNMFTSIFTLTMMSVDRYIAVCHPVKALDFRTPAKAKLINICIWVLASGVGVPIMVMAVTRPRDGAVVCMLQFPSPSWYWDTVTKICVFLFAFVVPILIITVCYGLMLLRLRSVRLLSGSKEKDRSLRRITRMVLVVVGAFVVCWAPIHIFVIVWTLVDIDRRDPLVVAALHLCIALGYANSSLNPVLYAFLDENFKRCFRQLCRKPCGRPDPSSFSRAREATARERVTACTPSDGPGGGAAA
Sequence of Opioid receptors; delta & kappa (Homo sapiens) (P41145 whole entry, looked up): as the sequence (P41145 whole entry) above
Sequence of Delta-type opioid receptor (Homo sapiens) (P41143 whole entry): as the sequence (P41143 whole entry, looked up) above

On to `COc1cc2c(cc1OC)CN(CCC(=O)N[C@H]1CC3CC(c4cccc(O)c4)(C1)C(C)CN3CCCc1ccccc1)CC2` (single isomer, unassigned; (-)), for which the results for the Ke in assay [1], in assay [3] and in assay [4] were 40 nM, 218 nM and 0.54 nM, respectively. Moreover, the Ratio Ke turned out to be 404 in assay [2] and 74 in assay [5].

Consider `CC1CN(CCCc2ccccc2)C2C[C@H](NC(=O)CCN3CCc4ccccc4C3)CC1(c1cccc(O)c1)C2` (stereo partly specified), for which the Ke amounted to 13 nM in assay [1], 48 nM in assay [3] and 0.09 nM in assay [4]. The values for the Ratio Ke in assay [2] and in assay [5] were 533 and 144, respectively.

Regarding `CC1CN(CCCc2ccccc2)C2C[C@H](NC(=O)CCN3CCOCC3)CC1(c1cccc(O)c1)C2` (stereo partly specified), the Ke amounted to 77 nM in assay [1], 259 nM in assay [3] and 2.2 nM in assay [4]. For the same molecule, the Ratio Ke in assay [2] was determined as 118; in assay [5], 35.

In assay [4], `CC(C)[C@@H](CN1CC[C@@](C)(c2cccc(O)c2)[C@@H](C)C1)NC(=O)[C@H]1Cc2ccc(O)cc2CN1` gave a Ke of 0.02 nM.

On to `CC1CN(CCCc2ccccc2)C2C[C@H](NC(=O)CCN3CCc4c(O)cccc4C3)CC1(c1cccc(O)c1)C2` (stereo partly specified), for which the Ke in assay [1] was determined as 25 nM; in assay [3], 4.6 nM; in assay [4], 0.07 nM. Besides, the figures for the Ratio Ke in assay [2] and in assay [5] were 66 and 357, respectively.

Consider `CC1CN(CCCc2ccccc2)C2C[C@H](NC(=O)CCN3CCc4cc(O)ccc4C3)CC1(c1cccc(O)c1)C2` (stereo partly specified), for which the Ke in assay [1] was 32 nM; in assay [3] it was 26 nM; in assay [4], 0.3 nM. Besides, the figures for the Ratio Ke in assay [2] and in assay [5] were 87 and 107, respectively.

`CC1CN(CCCc2ccccc2)C2C[C@H](NC(=O)CCN3CCN(C)CC3)CC1(c1cccc(O)c1)C2` (stereo partly specified): the Ke in assay [1] was 186 nM; in assay [3], 82 nM; in assay [4], 0.87 nM. In addition, the Ratio Ke stood at 94 in assay [2] and 214 in assay [5].

As to `CCCCCCN1CC(C)C2(c3cccc(O)c3)CC1C[C@H](NC(=O)CCN1CCc3ccccc3C1)C2` (stereo partly specified), the Ke was found to be 145 nM in assay [1], 103 nM in assay [3] and 0.2 nM in assay [4]. Moreover, the Ratio Ke amounted to 515 in assay [2] and 725 in assay [5].

`Cc1ccccc1CCCN1CC(C)C2(c3cccc(O)c3)CC1C[C@H](NC(=O)CCN1CCc3ccccc3C1)C2` (stereo partly specified): the Ke worked out at 20 nM in assay [1], 41 nM in assay [3] and 0.2 nM in assay [4]. Also, the Ratio Ke in assay [2] stood at 205; in assay [5], 100.

Take `Cc1ccccc1CCN1CC(C)C2(c3cccc(O)c3)CC1C[C@H](NC(=O)CCN1CCc3ccccc3C1)C2` (stereo partly specified): the Ke in assay [1] was 25 nM; in assay [3], 28 nM; in assay [4], 0.04 nM. In addition, the Ratio Ke in assay [2] is 700; in assay [5], 625.

In the case of `CC1CCN(CCC(=O)N[C@H]2CC3CC(c4cccc(O)c4)(C2)C(C)CN3CCCc2ccccc2)CC1` (stereo partly specified), the Ke in assay [1] was determined as 313 nM; in assay [3], 176 nM; in assay [4] it was 0.47 nM. Also, the Ratio Ke in assay [2] was found to be 374; in assay [5], 666.

In the case of `CC1CN(CCCc2ccco2)C2C[C@H](NC(=O)CCN3CCc4ccccc4C3)CC1(c1cccc(O)c1)C2` (stereo partly specified), the Ke in assay [1] was 52 nM; in assay [3], 35 nM; in assay [4], 0.32 nM. In addition, the Ratio Ke turned out to be 109 in assay [2] and 163 in assay [5].

`CC1CN(CCCc2ccccc2)C2C[C@H](NC(=O)CCN3CCCCC3)CC1(c1cccc(O)c1)C2` (stereo partly specified): the Ke in assay [1] came to 33 nM; in assay [3] it was 42 nM; in assay [4], 0.24 nM. Further, the Ratio Ke in assay [2] came to 175; in assay [5] it was 138.

Turning to `COc1ccc2c(c1)CCN(CCC(=O)N[C@H]1CC3CC(c4cccc(O)c4)(C1)C(C)CN3CCCc1ccccc1)C2` (stereo partly specified), the Ke is 42 nM in assay [1], 261 nM in assay [3] and 0.12 nM in assay [4]. Also, the Ratio Ke came to 2180 in assay [2] and 350 in assay [5].

As for `CC1CN(CCCc2ccsc2)C2C[C@H](NC(=O)CCN3CCc4ccccc4C3)CC1(c1cccc(O)c1)C2` (stereo partly specified), the Ke in assay [1] worked out at 29 nM; in assay [3] it was 52 nM; in assay [4], 1.1 nM. Moreover, the Ratio Ke in assay [2] stood at 47; in assay [5] it was 26.

Regarding `CC1CN(CCCc2ccccc2)C2C[C@H](NC(=O)CCN3CCc4ccc(O)cc4C3)CC1(c1cccc(O)c1)C2` (stereo partly specified), the figures for the Ke in assay [1], in assay [3] and in assay [4] were 62 nM, 52 nM and 0.09 nM, respectively. Moreover, the Ratio Ke in assay [2] is 578; in assay [5], 689.

Regarding `CC1CN(CCCc2cccs2)C2C[C@H](NC(=O)CCN3CCc4ccccc4C3)CC1(c1cccc(O)c1)C2` (stereo partly specified), the figures for the Ke in assay [1], in assay [3] and in assay [4] were 19 nM, 25 nM and 1.8 nM, respectively. For the same molecule, the Ratio Ke in assay [2] was determined as 14; in assay [5], 11.

With `Cc1ccccc1CN1CC(C)C2(c3cccc(O)c3)CC1C[C@H](NC(=O)CCN1CCc3ccccc3C1)C2` (stereo partly specified), the Ke in assay [1] is more than 500 nM; in assay [3], more than 500 nM; in assay [4], 6.1 nM. The Ratio Ke in assay [2] and in assay [5] was more than 82 each time.

Regarding `COc1ccc2c(c1)CN(CCC(=O)N[C@H]1CC3CC(c4cccc(O)c4)(C1)C(C)CN3CCCc1ccccc1)CC2` (stereo partly specified), the Ke in assay [1] was determined as 35 nM; in assay [3] it was 28 nM; in assay [4] it was 0.28 nM. For the same molecule, the Ratio Ke in assay [2] is 100; in assay [5], 125.
